Data taken from ChEMBL document CHEMBL3259777, “The cannabinoid acids, analogs and endogenous counterparts” (Bioorg Med Chem, 2014).

Columns and labels:
[1] = Antiinflammatory activity in LPS-induced mouse […] cells assessed as PGJ2 synthesis at 10 uM relative to control; type: functional, RAW264.7
Mus musculus [2] = species: Mus musculus; assay: Stimulation of phospholipase A2 in mouse brain synaptosomes using [1-14C]phosphotidylcholine as substrate assessed as arachidonic acid release relative to control; type: subcellular
Mus musculus [3] = assay: Antiinflammatory activity in mouse peritonitis model assessed as reduction of pro-inflammatory cell migration into peritoneal cavity at 0.3 mg/kg, po; type: functional; parameters: scale not given: the % may be the effect or the level left
In short: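 Mouse peritonitis induced by thioglycollate challenge. Compound given orally, and migration of pro-inflammatory cells into the peritoneal cavity quantified.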

[4] = Antiinflammatory activity in LPS-induced mouse […] cells assessed as PGJ2 synthesis at 3 uM relative to control; type: functional, RAW264.7
[5] = Antiinflammatory activity in LPS-induced mouse […] cells assessed as PGJ2 synthesis at 3 uM in presence of polyclonal antiGPR18 relative to control; type: functional, RAW264.7
RAW [6] = assay: Antiinflammatory activity in mouse RAW cells assessed as arachidonic acid release at 1.5 uM after 1 hr by liquid scintillation counting analysis in presence of [14C]-arachidonic acid relative to control; type: functional
In short: (§1)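 RAW cells labelled 2 hr with 14C-arachidonic acid, then medium changed to RPMI + 0.1% BSA. Cells treated 1 hr with non-radioactive test agent added in 10 µl DMSO; DMSO alone as control. Release counted by LSC on a 0.1 ml medium aliquot, expressed as treated/control, means ± SD.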

RAW [7] = assay: Antiinflammatory activity in mouse RAW cells assessed as arachidonic acid release at 3 uM after 1 hr by liquid scintillation counting analysis in presence of [14C]-arachidonic acid relative to control; type: functional; in short: as §1
RAW [8] = assay: Antiinflammatory activity in mouse RAW cells assessed as arachidonic acid release at 6 uM after 1 hr by liquid scintillation counting analysis in presence of [14C]-arachidonic acid relative to control; type: functional; in short: as §1
RAW [9] = assay: Antiinflammatory activity in mouse RAW cells assessed as arachidonic acid release at 12 uM after 1 hr by liquid scintillation counting analysis in presence of [14C]-arachidonic acid relative to control; type: functional; in short: as §1
RAW [10] = assay: Antiinflammatory activity in mouse RAW cells assessed as arachidonic acid release at 24 uM after 1 hr by liquid scintillation counting analysis in presence of [14C]-arachidonic acid relative to control; type: functional; in short: as §1
Rattus norvegicus [11] = assay: Analgesic activity in rat assessed as reversal of mechanical hyperalgesia at 0.1 to 1 mg/kg, po; type: functional; settings: dose mg/kg 0.1-1
Rattus norvegicus [12] = assay: Reversal of PAF-induced allodynia in ip dosed rat after 40 to 60 mins by paw withdrawal test; type: functional
In short: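 Rat tonic inflammatory pain model with platelet-activating factor injected into the hind paw. Doses of 3, 4.5, 6.8, 10.1 and 15.2 mg/kg given i.p. Paw withdrawal threshold to mechanical pressure read 40-60 min post-drug. Approximate ED-50 estimated from the dose-response curve for reversal of PAF-induced allodynia.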

Cannabinoid receptor 1 = Cannabinoid receptor 1 (Homo sapiens, UniProt P21554); assay: Binding affinity to CB1 receptor (unknown origin)
Mus musculus [13] = assay: Antiinflammatory activity in mouse assessed as reduction of IL-1beta/TNF-alpha-induced leukocyte count in air pouches at 0.1 mg/kg/day; type: functional; parameters: scale not given: the % may be the effect or the level left
In short: (§2)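 Mouse acute inflammation: IL-1β and TNFα injected into air pouches formed on the back. Drug dosed daily, and leukocytes counted in pouch exudates.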

Mus musculus [14] = assay: Antiinflammatory activity in mouse assessed as reduction of IL-1beta/TNF-alpha-induced leukocyte count in air pouches at 0.2 mg/kg/day; type: functional; parameters: scale not given: the % may be the effect or the level left; in short: as §2
Mus musculus [15] = assay: Antiinflammatory activity in mouse assessed as adhering leukocytes at 1 mg/kg, po after 6 hrs relative to vehicle-treated control; type: functional
In short: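 Given orally in oil over 0.01 to 1.0 mg/kg. Peritoneal cells collected from mice 6 hours after dosing and cultured 18-20 hours before leukocyte adhesion was measured. Compared with vehicle-dosed mice.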

[16] = Inhibition of MMP-3 release in TNF alpha-induced HFLS cells at 10 uM; type: functional; settings: Homo sapiens
[17] = Induction of LXA4 production in HFLS cells at 1 to 30 uM incubated for 1 hr followed by TNF-alpha challenge for 18 hrs by ELISA relative to control; type: functional, Homo sapiens
Blood [18] = assay: Induction of LXA4 production in human blood at 1 to 30 uM incubated for 5 hrs by ELISA; type: functional
Mus musculus [19] = assay: Reduction of cell invasion to peritoneum in zymosan-A-induced FVB mouse peritonitis model at 1.5 mg/kg, iv by mass spectrometry; type: functional; parameters: scale not given: the % may be the effect or the level left
Mus musculus [20] = assay: Induction of LXA4 production in zymosan-A-induced FVB mouse peritonitis model at 1.5 mg/kg, iv by mass spectrometry relative to control; type: functional
Blood [21] = assay: Induction of LXA4 production in human blood at 25 uM after 1 hr in presence of 12/15 LOX inhibitor baicalein relative to control; type: functional
[22] = Plasma concentration in patient at 20 mg, po after 2 hrs; type: ADME, organism-based; settings: human
In short: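 Single oral 20 mg dose in humans. Plasma sampled two hours post-dose, reported as mean ± R.S.D., n=9; glucuronide measured as well.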

[23] = Drug metabolism in rat hepatocytes assessed as parent compound remaining after 2 hrs; type: ADME, cell-based, Hepatocyte; settings: read-out: Stability
[24] = Drug metabolism in dog hepatocytes assessed as parent compound remaining after 2 hrs; type: ADME, cell-based, Canis lupus familiaris, Hepatocyte; settings: read-out: Stability
[25] = Drug metabolism in cynomolgus monkey hepatocytes assessed as parent compound remaining after 2 hrs; type: ADME, cell-based, Hepatocyte; settings: read-out: Stability
[26] = Drug metabolism in human hepatocytes assessed as parent compound remaining after 2 hrs; type: ADME, cell-based, Hepatocyte; settings: read-out: Stability

Cannabinoid receptor 1, sequence (P21554 whole entry): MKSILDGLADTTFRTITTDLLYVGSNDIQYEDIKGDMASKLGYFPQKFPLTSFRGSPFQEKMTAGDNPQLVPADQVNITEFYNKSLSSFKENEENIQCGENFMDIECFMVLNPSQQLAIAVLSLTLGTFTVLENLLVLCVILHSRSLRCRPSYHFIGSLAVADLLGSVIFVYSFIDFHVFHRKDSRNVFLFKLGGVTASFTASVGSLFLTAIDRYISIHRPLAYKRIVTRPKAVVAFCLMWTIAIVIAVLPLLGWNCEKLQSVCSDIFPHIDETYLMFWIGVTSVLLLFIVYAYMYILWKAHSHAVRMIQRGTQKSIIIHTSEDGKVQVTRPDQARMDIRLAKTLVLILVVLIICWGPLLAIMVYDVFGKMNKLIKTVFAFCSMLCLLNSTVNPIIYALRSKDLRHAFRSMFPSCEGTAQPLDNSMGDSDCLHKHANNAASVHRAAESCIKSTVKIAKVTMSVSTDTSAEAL

`CCCCC/C=C\C/C=C\C/C=C\CCCCC(=O)NCC(=O)O` gave an Activity [1] of 203%.

`CCCCC/C=C\C/C=C\C/C=C\C/C=C\CCCC(=O)N[C@@H](C)C(=O)O` gave an Activity [1] of 212%.

Work on `CCCCCCCC/C=C\CCCCCCCC(=O)NC(C)(C)C(=O)O` yielded an Activity [1] of 118%.

`CCCCC/C=C\C/C=C\C/C=C\C/C=C\CCCC(=O)NC(C)(C)C(=O)O` gave an Activity [1] of 220%.

`CCCCCc1cc(O)c2c(c1)OC(C)(C)[C@@H]1CCC(C(=O)O)=C[C@@H]21` showed an Activity (Mus musculus [2]) of 20%.

`CCCCC/C=C\C/C=C\C/C=C\C/C=C\CCCC(=O)NCC(=O)O` [ARACHIDONOYL GLYCINE] gave an Activity (Mus musculus [3]) of 60%, an Activity [1] of 213% and an Activity [4] of 100%. The Activity [5] was 50%, the T/C (RAW [6]) was 1 and the T/C (RAW [7]) was 1.2. The T/C (RAW [8]) was 1.4, the T/C (RAW [9]) was 1.85 and the T/C (RAW [10]) was 2.95.

In the case of `CCCCCCC(C)(C)c1cc(O)c2c(c1)OC(C)(C)[C@@H]1CC=C(C(=O)O)C[C@@H]21` [LENABASUM], the Activity (Rattus norvegicus [11]) is reported as “<=60%”, the ED50 (Rattus norvegicus [12]) is reported as 4.2 mg/kg and the Ki (Cannabinoid receptor 1) is reported as 5.7 nM. It also gave an Activity (Mus musculus [13]) of 42.3%, an Activity (Mus musculus [14]) of 65.5% and an Activity (Mus musculus [15]) of 24%. For the same compound, the inhibition at 10 µM [16] was 88%, the Ratio [17] was 2 and the Ratio (Blood [18]) was 2. The Activity (Mus musculus [19]) was 75%, the Ratio (Mus musculus [20]) was 7 and the Activity (Blood [21]) was greater than 90%. The concentration at 2 h [22] was 0.599 µg/mL, the remaining at 2 h [23] was 103% and the remaining at 2 h [24] was 90%. The remaining at 2 h [25] was 86% and the remaining at 2 h [26] was 83%.

For `CCCCCCCCCCCCCCCC(=O)NCC(=O)O` [PALMITOYL GLYCINE], the Activity [1] was 100%.
